# The source made the active and inactive calls. The calls are words filed in the database; no cut-off is given here. Residues, ends and D or L forms follow the SMILES beside them. *: point of attachment. Cbz = O=C(OCc1ccccc1)*; CH2F = FC*
# Assays:
# [1] = Cytotoxicity against human SF188 cells at 108.4 uM within 10 hrs by MTT assay; type: cell-based; conditions: sf-188, 10 h
# Summary of the method: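 Cells seeded at 2.5 × 10^5/mL 24 h beforehand were treated with 108.4 µM. Viability was measured by MTT assay at 1, 4, 6, 8, 10 and 24 h after treatment.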
# [2] = Cytotoxicity against human SF188 cells after 24 hrs; type: cell-based; conditions: SF-188, 24 h
# Summary of the method: (§1)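 Glioma cells seeded at 2.5 × 10^5/mL 24 h before treatment, then exposed to a range of concentrations for 24 h. Viability was measured by MTT assay, and cell death was read from the 24 h dose-response curve.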
# U-87 MG [3] = assay: Increase in superoxide anion level in human U87MG cells after 2 hrs; type: functional, cell-based; conditions: U-87MG ATCC
# Summary of the method: (§2)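 Superoxide anion was measured by dihydroethidine (HE) fluorescence using flow cytometry in SF188 or U87MG cells 2 h after treatment at several concentrations. Result is reported as the percentage of HE-positive cells.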
# Caspase-3 (Homo sapiens) = target: T1, Caspase-3 (Homo sapiens) (UniProt P42574); assay: Activation of caspase 3 in human SF188 cells at 108.4 uM; type: cell-based; conditions: SF-188
# T1 sequence (whole entry): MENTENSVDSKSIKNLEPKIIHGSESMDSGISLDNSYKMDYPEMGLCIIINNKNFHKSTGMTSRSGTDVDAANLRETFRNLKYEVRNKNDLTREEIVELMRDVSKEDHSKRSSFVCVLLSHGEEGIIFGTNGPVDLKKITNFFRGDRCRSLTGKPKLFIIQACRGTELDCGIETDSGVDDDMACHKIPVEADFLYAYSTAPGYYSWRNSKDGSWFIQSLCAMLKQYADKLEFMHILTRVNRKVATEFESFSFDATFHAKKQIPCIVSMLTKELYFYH
# Summary of the method: (§3)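 Western blot of SF188 lysates after treatment with 108.4 µM compound, sampled at different time points or at different concentrations. 50 µg total protein loaded per lane. Pro-caspase and cleaved (active) caspase bands were detected, with actin as loading control.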
# SF-188 [4] = assay: Cell viability in human SF188 cells; type: functional
# Summary of the method: (§4)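 SF188 cells were seeded at 2.5 × 10^5/mL 24 h before use. For the inhibitor arm, cells were pretreated for 2 h with various concentrations of Z-VAD-FMK, then 43.4 µM compound was added. Viability was read by MTT assay 8 h after compound addition.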
# Caspase-9 (Homo sapiens) = target: T2, Caspase-9 (Homo sapiens) (UniProt P55211); assay: Activation of caspase 9 in human SF188 cells at 108.4 uM; type: cell-based; conditions: SF-188; summary of the method: as §3
# T2 sequence (whole entry): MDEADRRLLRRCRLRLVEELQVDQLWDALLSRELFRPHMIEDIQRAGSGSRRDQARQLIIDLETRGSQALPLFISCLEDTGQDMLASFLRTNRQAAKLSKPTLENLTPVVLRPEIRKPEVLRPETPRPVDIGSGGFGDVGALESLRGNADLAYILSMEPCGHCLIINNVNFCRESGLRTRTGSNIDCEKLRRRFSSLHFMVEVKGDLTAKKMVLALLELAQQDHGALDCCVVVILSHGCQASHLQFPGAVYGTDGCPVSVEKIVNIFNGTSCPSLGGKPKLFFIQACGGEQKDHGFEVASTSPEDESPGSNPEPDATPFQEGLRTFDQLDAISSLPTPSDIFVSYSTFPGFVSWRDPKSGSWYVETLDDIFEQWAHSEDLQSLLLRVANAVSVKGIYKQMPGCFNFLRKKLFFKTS
# [5] = Cytotoxicity against human U87MG cells at 108.4 uM after 24 hrs by MTT assay; type: cell-based; conditions: u-87mg atcc; summary of the method: as §1
# SF-188 [6] = assay: Induction of autophagy in human SF188 cells by MDC staining at 108.4 uM after 4 hrs; type: functional, cell-based
# Summary of the method: (§5)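 SF188 and U87MG cells were treated with 43.4 or 108.4 µM compound for 4 h. Autophagic vacuoles were then visualized by monodansylcadaverine (MDC) staining.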
# [7] = Cytotoxicity against human U87MG cells after 24 hrs; type: cell-based, U-87MG ATCC; conditions: U-87 MG; summary of the method: as §1
# Caspase-8 (Homo sapiens) = Caspase-8 (Homo sapiens) (UniProt Q14790); assay: Activation of caspase 8 in human SF188 cells at 108.4 uM; type: cell-based; conditions: SF-188; summary of the method: as §3
# Chain of Caspase-8 (Homo sapiens) (Q14790 217-374 limits assumed): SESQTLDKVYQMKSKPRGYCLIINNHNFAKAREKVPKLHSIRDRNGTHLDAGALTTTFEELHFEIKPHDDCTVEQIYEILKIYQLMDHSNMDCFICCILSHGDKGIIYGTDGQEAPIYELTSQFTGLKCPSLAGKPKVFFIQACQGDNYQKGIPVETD
# Chain of Caspase-8 (Homo sapiens) (Q14790 385-479 limits assumed): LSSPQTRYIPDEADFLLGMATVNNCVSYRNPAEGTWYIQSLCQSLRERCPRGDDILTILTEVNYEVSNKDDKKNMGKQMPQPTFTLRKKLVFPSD
# Caspase-7 (Homo sapiens) = target: T3, Caspase-7 (Homo sapiens) (UniProt P55210); assay: Activation of caspase 7 in human SF188 cells at 108.4 uM; type: cell-based; conditions: SF-188; summary of the method: as §3
# T3 sequence (whole entry): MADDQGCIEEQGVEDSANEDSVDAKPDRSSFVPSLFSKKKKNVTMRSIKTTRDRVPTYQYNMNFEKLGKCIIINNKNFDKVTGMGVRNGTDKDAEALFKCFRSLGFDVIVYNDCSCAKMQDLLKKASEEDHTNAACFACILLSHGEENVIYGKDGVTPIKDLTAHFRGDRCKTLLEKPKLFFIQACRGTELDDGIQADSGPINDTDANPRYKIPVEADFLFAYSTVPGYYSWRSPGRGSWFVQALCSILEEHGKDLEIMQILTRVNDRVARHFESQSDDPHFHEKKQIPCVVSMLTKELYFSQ
# SF-188 [8] = assay: Reduction of Akt phosphorylation in human SF188 cells after 5 hrs; type: cell-based
# SF-188 [9] = assay: Induction of autophagy in human SF188 cells by MDC staining at 43.4 uM after 4 hrs; type: functional, cell-based; summary of the method: as §5
# SF-188 [10] = assay: Induction of apoptosis in human SF188 cells at 108.4 uM within 3 hrs; type: functional
# Summary of the method: (§6)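 SF188 or U87MG cells were treated with 108 µM compound and stained by TUNEL (ApopTag). Apoptotic cells were counted as % TUNEL-positive: at 3 h for SF188, at 7 h for U87MG. Untreated cells served as controls.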
# U-87 MG [11] = assay: Induction of autophagy in human U87MG cells by MDC staining at 43.4 uM after 4 hrs; type: functional, cell-based; conditions: U-87MG ATCC; summary of the method: as §5
# U-87MG ATCC [12] = assay: Activation of caspases in human U87MG cells; type: cell-based
# Summary of the method: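 Western blot of U87MG cells treated with 108.4 µM compound for up to 9 h, probing pro- and cleaved caspases-8 and -3. 50 µg protein per lane. Lysate from treated SF188 cells served as positive control and actin as loading control.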
# [13] = Cytotoxicity against human SF188 cells at 43.4 uM after 24 hrs by MTT assay; type: cell-based; conditions: sf-188, 24 h; summary of the method: as §1
# SF-188 [14] = assay: Cell viability in human SF188 cells in presence of tBHQ at 86.8 uM; type: functional
# SF-188 [15] = assay: Cell viability of human SF188 cells in presence of tBHQ, Z-VAD-FMK; type: functional
# U-87 MG [16] = assay: Induction of autophagy in human U87MG cells by MDC staining at 108.4 uM after 4 hrs; type: functional, cell-based; conditions: U-87MG ATCC; summary of the method: as §5
# SF-188 [17] = assay: Cell viability in human SF188 cells in presence of Z-VAD-FMK; type: functional
# U-87MG ATCC [18] = assay: Reduction of Akt phosphorylation in human U87MG cells after 7 hrs; type: cell-based
# U-87 MG [19] = assay: Induction of apoptosis in human U87MG cells at 108.4 uM within 7 hrs; type: functional, U-87MG ATCC; summary of the method: as §6
# SF-188 [20] = assay: Increase in superoxide anion level in human SF188 cells after 2 hrs; type: functional, cell-based; summary of the method: as §2
# SF-188 [21] = assay: Inhibition of cycloheximide-induced apoptosis in human SF188 cells; type: functional, cell-based
# SF-188 [22] = assay: Inhibition of 20S-protopanaxadiol-induced activation of caspases in human SF188 cells; type: cell-based
# SF-188 [23] = assay: Inhibition of TNF-alpha-induced apoptosis in human SF188 cells; type: functional, cell-based
# SF-188 [24] = assay: Inhibition of 20S-protopanaxadiol-induced apoptosis in human SF188 cells after 8 hrs by MTT assay; type: functional; parameters: scale not given: the % may be the effect or the level left; summary of the method: as §4
smiles,measurement,setting,value
CC(C)=CCC[C@](C)(O)[C@H]1CC[C@]2(C)[C@@H]1[C@H](O)C[C@@H]1[C@@]3(C)CC[C@H](O)C(C)(C)[C@@H]3CC[C@]12C,Activity,[1],90%
same,IC50,[2],24 µM
same,Activity,U-87 MG [3],Active
same,Activity,Caspase-3 (Homo sapiens),Active
same,Activity,SF-188 [4],16.5%
same,Activity,Caspase-9 (Homo sapiens),Active
same,Activity,[5],90%
same,Activity,SF-188 [6],Active
same,IC50,[7],38 µM
same,Activity,Caspase-8 (Homo sapiens),Active
same,Activity,Caspase-7 (Homo sapiens),Active
same,Activity,SF-188 [8],inactive
same,Activity,SF-188 [9],Active
same,Activity,SF-188 [10],42.67%
same,Activity,U-87 MG [11],Active
same,Activity,U-87MG ATCC [12],inactive
same,Activity,[13],100%
same,Activity,SF-188 [14],30.46%
same,Activity,SF-188 [15],89.4%
same,Activity,U-87 MG [16],Active
same,Activity,SF-188 [17],36%
same,Activity,U-87MG ATCC [18],Dose-dependent effect
same,Activity,U-87 MG [19],51.01%
same,Activity,SF-188 [20],Active
CC(C)[C@H](NC(=O)OCc1ccccc1)C(=O)N[C@@H](C)C(=O)N[C@@H](CC(=O)O)C(=O)CF (Cbz-Val-Ala-Asp-CH2F),Activity,SF-188 [21],Active
same,Activity,SF-188 [22],Active
same,Activity,SF-188 [23],Active
same,Activity,SF-188 [24],44.72%
